Reference: ChEMBL document CHEMBL2331333, “Synthesis, biological evaluation of new oxazolidino-sulfonamides as potential antimicrobial agents” (2013)
Converted amounts (≈) assume the structure as drawn. The source made the active and inactive calls. The calls are words filed in the database; no cut-off is given here.

Legend:
[1] = tested on: Mycobacterium tuberculosis; assay: Antibacterial activity against Mycobacterium tuberculosis H37Rv at 32 ug/ml […] by agar dilution method; assay type: functional, organism-based
[2] = tested on: Staphylococcus aureus; assay: Antibacterial activity against Staphylococcus aureus MTCC 96 after 24 hrs by agar dilution method; assay type: functional; conditions: MTCC 96, 24 h
[3] = tested on: Bacillus subtilis; assay: Antibacterial activity against Bacillus subtilis MTCC 121 after 24 hrs by agar dilution method; assay type: functional; conditions: MTCC 121, 24 h
[4] = tested on: Micrococcus luteus; assay: Antibacterial activity against Micrococcus luteus MTCC 2470 after 24 hrs by agar dilution method; assay type: functional; conditions: MTCC 2470, 24 h
[5] = tested on: Candida albicans; assay: Antifungal activity against Candida albicans MTCC 3017 after 48 hrs by agar dilution method; assay type: functional; conditions: MTCC 3017, 48 h
In short: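 Same disk/dilution format as the antibacterial assay, on potato dextrose agar (39 g/L). Compounds were from DMSO stock, loaded at 1 to 80 per disk, in triplicate. Plates were incubated at 28 ± 2 °C for 48 h. MIC was the lowest amount that arrested growth. Equivalent DMSO served as solvent control.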

[6] = tested on: Raoultella planticola; assay: Antibacterial activity against Klebsiella planticola MTCC 530 at 80 ug/ml after 24 hrs by agar dilution method; assay type: functional, organism-based
[7] = tested on: Pseudomonas aeruginosa; assay: Antibacterial activity against Pseudomonas aeruginosa MTCC 2453 after 24 hrs by agar dilution method; assay type: functional; conditions: MTCC 2453, 24 h
[8] = tested on: Escherichia coli; assay: Antibacterial activity against Escherichia coli MTCC 739 at 80 ug/ml after 24 hrs by agar dilution method; assay type: functional, organism-based
[9] = tested on: Staphylococcus; assay: Antibacterial activity against Staphylococcus MLS-16 MTCC 2940 after 24 hrs by agar dilution method; assay type: functional; conditions: MLS-16 MTCC 2940, 24 h
[10] = tested on: Pseudomonas aeruginosa; assay: Antibacterial activity against Pseudomonas aeruginosa MTCC 2453 at 80 ug/ml after 24 hrs by agar dilution method; assay type: functional, organism-based
[11] = tested on: Micrococcus luteus; assay: Antibacterial activity against Micrococcus luteus MTCC 2470 at 80 ug/ml after 24 hrs by agar dilution method; assay type: functional, organism-based
[12] = tested on: Candida albicans; assay: Antifungal activity against Candida albicans MTCC 3017 at 20 ug/ml after 24 hrs by disk diffusion method; assay type: functional; conditions: MTCC 3017, 24 h, read-out: IZ

Row | SMILES | Activity [1] | MIC [2] | MIC [3] | MIC [4] | MIC [5] | Activity [6] | MIC [7] | Activity [8] | MIC [9] | Activity [10] | Activity [11] | zone of inhibition at 20 µg/mL [12]
1 | CC(C)(C)OC(=O)N1CCN(c2ccc(N3C[C@H](CNS(=O)(=O)c4ccc(C(F)(F)F)cc4)OC3=O)cc2F)CC1 | inactive | 10 µg/mL (≈ 16.6 µM) | 8 µg/mL (≈ 13.3 µM) | 20 µg/mL (≈ 33.2 µM) | 20 µg/mL (≈ 33.2 µM) | inactive | 10 µg/mL (≈ 16.6 µM) | inactive | 10 µg/mL (≈ 16.6 µM) | – | – | –
2 | O=C1O[C@@H](CNS(=O)(=O)c2ccc(F)c(Cl)c2)CN1c1ccc(N2CCOCC2)c(F)c1 | inactive | 6 µg/mL (≈ 12.3 µM) | 6 µg/mL (≈ 12.3 µM) | 6 µg/mL (≈ 12.3 µM) | 6 µg/mL (≈ 12.3 µM) | inactive | – | inactive | 6 µg/mL (≈ 12.3 µM) | inactive | – | –
3 | O=C1O[C@@H](CNS(=O)(=O)c2ccc(F)c(Cl)c2)CN1c1ccc(N2CCSCC2)c(F)c1 | inactive | 8 µg/mL (≈ 15.9 µM) | 10 µg/mL (≈ 19.8 µM) | – | 20 µg/mL (≈ 39.7 µM) | inactive | – | inactive | 8 µg/mL (≈ 15.9 µM) | inactive | inactive | –
4 | O=C1O[C@@H](CNS(=O)(=O)c2cccc(Cl)c2)CN1c1ccc(N2CCOCC2)c(F)c1 | inactive | 6 µg/mL (≈ 12.8 µM) | 6 µg/mL (≈ 12.8 µM) | 8 µg/mL (≈ 17 µM) | 8 µg/mL (≈ 17 µM) | inactive | – | inactive | 6 µg/mL (≈ 12.8 µM) | inactive | – | –
5 | O=C1O[C@@H](CNS(=O)(=O)c2ccc(C(F)(F)F)cc2)CN1c1ccc(N2CCOCC2)c(F)c1 | inactive | 10 µg/mL (≈ 19.9 µM) | 8 µg/mL (≈ 15.9 µM) | 8 µg/mL (≈ 15.9 µM) | 20 µg/mL (≈ 39.7 µM) | inactive | 8 µg/mL (≈ 15.9 µM) | inactive | 10 µg/mL (≈ 19.9 µM) | – | – | –
6 | O=C1O[C@@H](CNS(=O)(=O)c2cccs2)CN1c1ccc(N2CCSCC2)c(F)c1 | inactive | 4 µg/mL (≈ 8.74 µM) | 2 µg/mL (≈ 4.37 µM) | 6 µg/mL (≈ 13.1 µM) | 4 µg/mL (≈ 8.74 µM) | inactive | 4 µg/mL (≈ 8.74 µM) | inactive | 4 µg/mL (≈ 8.74 µM) | – | – | –
7 | O=C1O[C@@H](CNS(=O)(=O)c2cccc3cccnc23)CN1c1ccc(N2CCSCC2)c(F)c1 | inactive | 6 µg/mL (≈ 11.9 µM) | 8 µg/mL (≈ 15.9 µM) | – | 8 µg/mL (≈ 15.9 µM) | inactive | 8 µg/mL (≈ 15.9 µM) | inactive | 6 µg/mL (≈ 11.9 µM) | – | inactive | –
8 | CC(=O)Nc1nc(C)c(S(=O)(=O)NC[C@H]2CN(c3ccc(N4CCSCC4)c(F)c3)C(=O)O2)s1 | – | 8 µg/mL (≈ 15.1 µM) | 10 µg/mL (≈ 18.9 µM) | – | 8 µg/mL (≈ 15.1 µM) | inactive | 8 µg/mL (≈ 15.1 µM) | inactive | 8 µg/mL (≈ 15.1 µM) | – | inactive | –
9 | O=C1O[C@@H](CNS(=O)(=O)c2ccc(Oc3ccccc3)cc2)CN1c1ccc(N2CCOCC2)c(F)c1 | inactive | 4 µg/mL (≈ 7.58 µM) | 8 µg/mL (≈ 15.2 µM) | 8 µg/mL (≈ 15.2 µM) | 6 µg/mL (≈ 11.4 µM) | inactive | – | inactive | 4 µg/mL (≈ 7.58 µM) | inactive | – | –
10 | O=C1O[C@@H](CNS(=O)(=O)c2ccc(C(F)(F)F)cc2)CN1c1ccc(N2CCSCC2)c(F)c1 | inactive | 8 µg/mL (≈ 15.4 µM) | 10 µg/mL (≈ 19.2 µM) | – | 8 µg/mL (≈ 15.4 µM) | inactive | 8 µg/mL (≈ 15.4 µM) | inactive | 8 µg/mL (≈ 15.4 µM) | – | inactive | –
11 | O=C1O[C@@H](CNS(=O)(=O)c2cccc3cccnc23)CN1c1ccc(N2CCOCC2)c(F)c1 | inactive | 10 µg/mL (≈ 20.6 µM) | 8 µg/mL (≈ 16.4 µM) | 8 µg/mL (≈ 16.4 µM) | 20 µg/mL (≈ 41.1 µM) | inactive | 6 µg/mL (≈ 12.3 µM) | inactive | 10 µg/mL (≈ 20.6 µM) | – | – | –
12 | CC(=O)c1ccc(S(=O)(=O)NC[C@H]2CN(c3ccc(N4CCSCC4)c(F)c3)C(=O)O2)cc1 | inactive | 8 µg/mL (≈ 16.2 µM) | 10 µg/mL (≈ 20.3 µM) | – | 20 µg/mL (≈ 40.5 µM) | inactive | – | inactive | 8 µg/mL (≈ 16.2 µM) | inactive | inactive | –
13 | O=C1O[C@@H](CNS(=O)(=O)c2ccc(F)c(F)c2)CN1c1ccc(N2CCOCC2)c(F)c1 | inactive | – | 10 µg/mL (≈ 21.2 µM) | – | 10 µg/mL (≈ 21.2 µM) | – | 10 µg/mL (≈ 21.2 µM) | – | 10 µg/mL (≈ 21.2 µM) | – | inactive | –
14 | O=C1O[C@@H](CNS(=O)(=O)c2ccc(F)c(F)c2F)CN1c1ccc(N2CCOCC2)c(F)c1 | inactive | 6 µg/mL (≈ 12.3 µM) | 6 µg/mL (≈ 12.3 µM) | – | 6 µg/mL (≈ 12.3 µM) | inactive | 8 µg/mL (≈ 16.3 µM) | inactive | 6 µg/mL (≈ 12.3 µM) | – | inactive | –
15 | CC(=O)Nc1nc(C)c(S(=O)(=O)NC[C@H]2CN(c3ccc(N4CCOCC4)c(F)c3)C(=O)O2)s1 | – | 20 µg/mL (≈ 38.9 µM) | 8 µg/mL (≈ 15.6 µM) | – | 20 µg/mL (≈ 38.9 µM) | inactive | 8 µg/mL (≈ 15.6 µM) | inactive | 20 µg/mL (≈ 38.9 µM) | – | inactive | –
16 | CC(=O)c1ccc(S(=O)(=O)NC[C@H]2CN(c3ccc(N4CCOCC4)c(F)c3)C(=O)O2)cc1 | inactive | 6 µg/mL (≈ 12.6 µM) | 6 µg/mL (≈ 12.6 µM) | 6 µg/mL (≈ 12.6 µM) | 6 µg/mL (≈ 12.6 µM) | inactive | – | inactive | 6 µg/mL (≈ 12.6 µM) | inactive | – | –
17 | OC(Cn1cncn1)(Cn1cncn1)c1ccc(F)cc1F [FLUCONAZOLE] | – | – | – | – | 1 µg/mL (≈ 3.27 µM) | – | – | – | – | – | – | 20 mm
18 | O=C1O[C@@H](CNS(=O)(=O)c2cc(Cl)cc(Cl)c2)CN1c1ccc(N2CCOCC2)c(F)c1 | inactive | 8 µg/mL (≈ 15.9 µM) | 8 µg/mL (≈ 15.9 µM) | – | 8 µg/mL (≈ 15.9 µM) | inactive | 40 µg/mL (≈ 79.3 µM) | inactive | 8 µg/mL (≈ 15.9 µM) | – | inactive | –
19 | O=C1O[C@@H](CNS(=O)(=O)c2cc(S(=O)(=O)c3ccccc3)cs2)CN1c1ccc(N2CCSCC2)c(F)c1 | inactive | 6 µg/mL (≈ 10 µM) | 8 µg/mL (≈ 13.4 µM) | – | 8 µg/mL (≈ 13.4 µM) | inactive | 8 µg/mL (≈ 13.4 µM) | inactive | 6 µg/mL (≈ 10 µM) | – | inactive | –
20 | CC(C)(C)OC(=O)N1CCN(c2ccc(N3C[C@H](CNS(=O)(=O)c4ccc(F)cc4)OC3=O)cc2F)CC1 | inactive | 10 µg/mL (≈ 18.1 µM) | 20 µg/mL (≈ 36.2 µM) | 10 µg/mL (≈ 18.1 µM) | 10 µg/mL (≈ 18.1 µM) | inactive | 20 µg/mL (≈ 36.2 µM) | inactive | 10 µg/mL (≈ 18.1 µM) | – | – | –
